# Source: PubChem (several laboratories)
# The list is not random: actives were taken first. Their share in the collection is about 2.4%.
# EBV gp42 inh: blocks Epstein-Barr virus glycoprotein 42 binding; Q1HVG2; Fluorescence polarization binding assay, mP read-out; inhibition, % (tested at 21.74 µM); 220,000 compounds, 0.42% hits; AID 1085; in the data active means inhibition above about 50%
# RanGTP-Impb inh: inhibitors of RanGTP-importin-beta interaction, primary screen, biochemical, FRET, CFP-Ran, YFP-importin-beta, homogeneous | cell-free CFP-Ran/YFP-importin-beta FRET ratio | inhibition, % (no concentration beside the values) | 300,000 compounds, 1.1% hits;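 active means more than half of the replicate wells show a fall in the fluorescence ratio signal beyond about 16%, limit read from the data, passing the limit was not always enough; inconclusive means exactly half of the replicate wells pass the set limit; inactive means fewer than half of replicates pass the limit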;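 further: 0% = DMSO wells and 100% = Ran loaded with GDP instead of GTP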
# Runt-SMMHC FRET: Runt domain-CBFb-SMMHC interaction inhibition | Q01196+Q13951 | AID 1434 | inhibition, % at 20 µM | 220,000 compounds, 0.74% hits | Cerulean-Runt/Venus-CBFb-SMMHC FRET ratio 530/480, 1 h;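 active means mean inhibition across duplicate retests at 20 µM reaching about 50%, limit read from the data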;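 further: 0% = DMSO wells and 100% = wells with excess untagged CBFb-SMMHC; inhibitors lower the FRET ratio by blocking Runt binding to CBFb-SMMHC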
# MEX-5 binding: C. elegans MEX-5 TCR-2 RNA binding activity; Q9XUB2; MEX-5/FITC-TCR2 RNA binding, fluorescence polarization; hits give low values; activity score (negative = inhibition of binding), % at 10 µM; 300,000 compounds, 0.38% hits; AID 1832;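 active means inhibition past about -25% in most replicates, and total fluorescence under double the plate's negative control median, limit read from the data; inconclusive means replicates evenly split on the limit, or fluorescence at least double controls; inactive means too little inhibition in most replicates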;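 further: 0% = DMSO and -100% = 5 µM competing unlabeled TCR2 RNA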
# LANA-H2B inh: blocks KSHV LANA binding to histone H2A/H2B; cell-free LANA-H2A/H2B peptide, fluorescence polarization; inhibition, % (test concentration not listed); 320,000 compounds, 0.6% hits; in the data active means inhibition mostly above about 10%, no sharp cut-off; inactive means mostly below about 6.7%
# Target sequence (Q9QR71 whole entry, looked up): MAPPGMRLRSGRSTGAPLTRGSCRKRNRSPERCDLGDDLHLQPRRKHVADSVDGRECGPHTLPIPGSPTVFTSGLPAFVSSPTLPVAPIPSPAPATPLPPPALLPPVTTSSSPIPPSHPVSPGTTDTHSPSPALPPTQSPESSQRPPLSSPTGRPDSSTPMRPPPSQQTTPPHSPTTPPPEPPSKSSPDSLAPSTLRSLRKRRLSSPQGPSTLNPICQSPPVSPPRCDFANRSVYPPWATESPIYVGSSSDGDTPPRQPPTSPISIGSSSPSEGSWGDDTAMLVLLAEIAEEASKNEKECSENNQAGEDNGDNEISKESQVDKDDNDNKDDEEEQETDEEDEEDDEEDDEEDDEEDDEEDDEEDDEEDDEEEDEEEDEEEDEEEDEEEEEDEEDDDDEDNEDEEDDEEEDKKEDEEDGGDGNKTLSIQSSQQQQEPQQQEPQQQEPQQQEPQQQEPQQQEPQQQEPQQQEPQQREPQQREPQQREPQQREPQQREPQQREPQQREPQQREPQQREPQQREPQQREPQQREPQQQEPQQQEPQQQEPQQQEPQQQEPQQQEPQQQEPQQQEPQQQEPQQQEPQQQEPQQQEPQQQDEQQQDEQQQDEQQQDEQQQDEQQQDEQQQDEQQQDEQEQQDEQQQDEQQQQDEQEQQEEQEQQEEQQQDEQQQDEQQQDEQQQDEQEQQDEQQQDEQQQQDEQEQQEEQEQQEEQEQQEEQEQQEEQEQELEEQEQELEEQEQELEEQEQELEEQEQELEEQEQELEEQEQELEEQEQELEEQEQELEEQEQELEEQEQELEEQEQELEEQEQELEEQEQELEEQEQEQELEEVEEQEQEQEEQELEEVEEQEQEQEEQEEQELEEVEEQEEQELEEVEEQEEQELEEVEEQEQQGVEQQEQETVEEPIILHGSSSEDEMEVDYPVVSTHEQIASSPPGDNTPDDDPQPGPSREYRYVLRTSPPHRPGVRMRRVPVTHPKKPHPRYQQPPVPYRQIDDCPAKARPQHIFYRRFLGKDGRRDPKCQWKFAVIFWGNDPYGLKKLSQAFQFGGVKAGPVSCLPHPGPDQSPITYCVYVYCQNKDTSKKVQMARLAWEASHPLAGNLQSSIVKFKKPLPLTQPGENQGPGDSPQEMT
# Runt-CBFb FRET: Runt domain-CBFb interaction inhibition; Cerulean-Runt/Venus-CBFb FRET ratio 530/480, 1 h; Q01196+Q13951; inhibition, % at 20 µM; 220,000 compounds, 0.46% hits;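 active means inhibition over about 50% at 20 µM in the single-dose screen, limit read from the data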;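 further: 0% = DMSO wells and 100% = excess unlabeled CBFb competitor control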
#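 Buffer or medium: Tris pH 7.5 buffer with BSA. Assay system: Cerulean-labeled Runt domain protein. Amount: each fluorescent fusion protein 100 nM. Read-out basis: loss of energy transfer signal. Incubation: 1 h compound exposure, room temperature. Probe or stimulus: Venus-CBFb binding partner, 100 nM. Detection: FRET, excitation 422 nm, emission at 530 and 480 nm.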
# An asterisk follows results filed as active; ? = inconclusive; . = not tested or not shown; ! = a repeat was not active.
SMILES,EBV gp42 inh,RanGTP-Impb inh,Runt-SMMHC FRET,MEX-5 binding,LANA-H2B inh,Runt-CBFb FRET
Cc1nc(C2CC(=O)OC23CCCCC3)cs1 (stereo not drawn),-11,-4,3,2,-5.5*,-2
CSc1ccccc1NC(=O)C1CC(c2ccccc2Cl)=NO1 (stereo not drawn),.,0,.,-3,-7,.
COc1cc(/C=N/Nc2snc(SC)c2C#N)ccc1O,-10,10,27,0,7,30
N#Cc1ccccc1NC1=CC(=O)CCC1,8,58*,2,1,-5,-2
O=C(CCNC(=O)c1ccc(Br)cc1)NCCCN1CCOCC1,.,.,.,.,51*,.
COc1ccccc1CNC(=O)CCS(=O)(=O)c1ccc(Cl)cc1,.,-2,.,-1,-3,.
COCCCNC(=S)N1CCCN(c2nc3cc(C)c(C)cc3cc2C#N)CC1,-2,57*,21,-2,0,16
CC(O)CNc1nc2ccccc2n1CC(=O)NCC(F)(F)F (stereo not drawn),-21,1,0,-2,-3,0
O=C(NCc1ccc(F)cc1)C1CCN(S(=O)(=O)c2ccc(Br)s2)CC1,.,-6,.,-1,4,.
Cc1ccc(C2=N/C(=C/N3CCOCC3)C(=O)O2)cc1,-12,-5,1,1,6,-3
O=C(O)Cn1c(O)c(C=Nc2ccccc2)sc1=S,-10,31*!,73*,1,1,32
CC1(C)CC(=O)C=C(Nc2cccc(O)c2)C1,-10,45*,3,0,4,1
Cc1cc([N+](=O)[O-])ccc1-c1ccc(/C=N/NC(=O)Cc2ccccc2)o1,89*,-39,-63,-15,-8,-25
CCCN1CCc2c(sc(NC(=O)c3ccc(S(=O)(=O)N(C)c4ccccc4)cc3)c2C(=O)NC)C1,.,10,.,-5,1,.
O=C1Nc2cc(Cl)cnc2N2CCCC12 (stereo not drawn),72*,0,-1,-37*,3,3
CC(=O)Oc1ccc(-c2cccc(C(=O)N(C)c3ccc(O)cc3)c2)cc1,-1,-3,3,0,0,0
O=C(COC(=O)c1cnccn1)NC(=O)c1ccccc1,.,1,.,1,7,.
COc1ccc(C(=O)Nc2ccc(NC(=O)c3cc(OC)c(OC)c(OC)c3)cn2)cc1,.,1,.,-1,-11,.
O=C(O)COc1ccc(/C=C/c2nc(-c3ccccc3O)n[nH]2)cc1,.,-2,.,-101*,-8,.
COc1ccccc1CCn1cnc2c3cc(C)ccc3n(C)c2c1=O,1,-2,-36,.,24*,-4
COCCn1c(N)c(C(=O)NCC2CCCO2)c2nc3ccccc3nc21 (stereo not drawn),-3,94*,79*,-3,3,70*
COc1nc2ccccc2nc1CCC(=O)O,-9,-3,.,-1,0,.
Cc1ccc(S(=O)(=O)NNC(=O)C(=O)NNc2ccccn2)cc1,-7,2,-1,-9,2,3
OCC[C@@H]1C[C@@H](O)[C@H](O)[C@@]2(Cc3ccccc3CCO2)O1,.,3,.,1,2,.
CN1/C(=C\C(=O)c2ccco2)C(C)(C)c2ccccc21,-5,8,79*,0,-21,9
SMILES,EBV gp42 inh,RanGTP-Impb inh,Runt-SMMHC FRET,MEX-5 binding,LANA-H2B inh,Runt-CBFb FRET
Cc1ccc(C2C(C#N)=C(N)Oc3cc4c(cc32)OCO4)cc1 (stereo not drawn),3,12,33,-1,-5,24
COc1ccc(N=CC2=C(Nc3ccc(OC)cc3)c3c(C)nn(-c4ccccn4)c3CC2)cc1,.,.,.,.,60*,.
COc1cc(C(=O)Nc2cc(-c3cn4cccnc4n3)ccc2C)cc(OC)c1OC,-5,1,3,-1,-7,-1
CCOC(=O)c1cc2c(=O)n3ccccc3nc2n(C(C)C)c1=NC(=O)c1c(-c2ccccc2Cl)noc1C,3,1,88*,0,8,82*
O=C(COC(=O)C1CC2CCCC(C1)C2=O)NNC(=O)c1ccccc1F (stereo not drawn),.,.,.,-3,34*,.
O=C(NCC1CCCO1)c1cnn2c(C(F)F)cc(C3CC3)nc12 (stereo not drawn),.,2,.,0,-23,.
Cc1cc(C)c(C#N)c(SCC(=O)c2cc(C)n(CCc3ccccc3)c2C)n1,-37,12,-3,0,-7,-4
Cc1ccc[n+](-c2[nH]c(=O)sc2/C=N/N=C(\[O-])CCn2c3ccccc3c3ccccc32)c1,5,-3,-2,1,6,1
Cc1ccc(CC(=O)Nc2nncs2)cc1,-15,4,-1,-3,1,-2
O=C(c1ccncc1)N1CCN(S(=O)(=O)c2cccc(C(F)(F)F)c2)CC1,.,.,.,.,2,.
Cc1ccc(Cn2c(=N)c(C(=O)NCC3CCCO3)cc3c(=O)n4cccc(C)c4nc32)cc1 (stereo not drawn),.,-3,.,-2,3,.
COCC(C)OC(=O)C(C#N)c1nc2ccccc2nc1N1CCN(Cc2ccccc2)CC1 (stereo not drawn),-11,7,72*,-3,-3,44
O=C(NCC1(N2CCCCC2)CCCCC1)c1cccc(S(=O)(=O)Nc2ccc(F)cc2)c1,.,.,.,.,23*,.
O=C(CCc1nnc(Cc2ccc3c(c2)OCO3)o1)NCc1nc2ccccc2s1,-11,1,2,2,.,-2
CCOC(=O)c1c(NC(=S)Nc2ccccc2)sc2c1CCCCC2,-21,2,7,0,-2,2
CC1=NOC(=O)/C1=C\c1ccc(-c2cccc(Cl)c2)o1,-21,3,55*,1,8,21
Cc1ccc(C2CC(c3cccs3)=NN2C(=O)c2ccco2)o1 (stereo not drawn),-1,-2,1,1,20*,2
COc1ccc(CN2CCNC(=O)C2CC(=O)NCCc2nc(C)c(C)s2)c(OC)c1 (stereo not drawn),-4,-4,0,-1,-2,0
Cn1c2c(c(=O)[nH]c1=O)C(c1cccc(O)c1)C1=C(N2)c2ccccc2C1=O (stereo not drawn),-3,.,-3,.,.,-2
Cc1ccc2nc3c(cc(C#N)c(=O)n3-c3nccs3)c(=O)n2c1,10,191*,65*,-7,-1,12
COc1ccc(C2=CC(c3ccc(F)cc3)n3nnnc3N2)cc1 (stereo not drawn),8,3,-10,-4,6,-9
CCOc1ccccc1NC(=O)C(OC(=O)c1ccccc1O)c1ccccc1 (stereo not drawn),4,-4,-1,0,-1,0
COc1ccc(-n2c(SCC(=O)C(C)(C)C)nc3c(sc(=S)n3-c3ccccc3)c2=O)c(OC)c1,.,2,.,1,1,.
COCCNC(=O)CN1C(=O)NC(c2ccccc2)(c2ccccc2)C1=O,.,4,.,1,-2,.
